Structures are written as SMILES.

Assay [1] addresses T1, Amyloid-beta precursor protein (Homo sapiens, UniProt P05067). Description: Inhibition of amyloid beta (1 to 42) (unknown origin) self aggregation after 24 hrs by thioflavin-T fluorescence method. Put shortly:
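ThT aggregation assay. Compound at varying concentrations combined with 10 µM Aβ1-42 (1 mM DMSO stock), 10 µM ThT, 1 mM EDTA in 50 mM phosphate buffer (150 mM NaCl, pH 7.4). Incubated 24 h at 37 °C with shaking at 700 rpm; fluorescence ex 440/em 486 nm. 0.1% DMSO wells = 100% aggregation; compound wells without Aβ = background. IC50 from triplicates.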

For assay [2], the target named is T1, Amyloid-beta precursor protein. As to the kind of experiment: Disaggregation of self-induced amyloid beta (1 to 42) (unknown origin) preformed fibrils at 10 uM measured after 24 hrs by thioflavin-T fluorescence assay relative to control. Put shortly:
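Aβ1-42 (10 µM) with 10 µM ThT and 1 mM EDTA in 50 mM phosphate buffer (150 mM NaCl, pH 7.4) pre-aggregated 24 h at 37 °C, 700 rpm; fluorescence read (ex 440/em 486 nm). Compound then added and incubated a further 24 h at 37 °C before re-reading. Disaggregation = (first − second reading)/first reading. Triplicate.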

The target in assay [3] is Class 1 histone deacetylase (Homo sapiens, UniProt Q13547+O15379+Q92769+Q9BY41). As to the kind of experiment: Inhibition of class 1 HDAC in human HeLa cell nuclear extract using Boc-Lys(Ac)-AMC as substrate preincubated for 5 mins followed by substrate addition and measured after 30 mins by fluorescence assay. It is filed as cell-based.
A further assay has as its target Histone deacetylase 4 (Homo sapiens, UniProt P56524). As to the kind of experiment: Inhibition of recombinant human N-terminal GST-tagged/C-terminal His-tagged HDAC4 (627 to 1084 residues) expressed in baculovirus expression system using Boc-Lys(TFA)-AMC as substrate preincubated for 5 mins followed by substrate addition and measured after 30 mins by fluorescence assay.

In the next assay the target is Histone deacetylase 5 (Homo sapiens, UniProt Q9UQL6). Description: Inhibition of recombinant human C-terminal His-tagged HDAC5 (656 to 1122 residues) expressed in baculovirus infected Sf9 insect cells using fluorogenic HDAC 2A substrate preincubated for 5 mins followed by substrate addition and measured after 30 mins by fluorescence assay.
The target in the next assay is Histone deacetylase 9 (Homo sapiens, UniProt Q9UKV0). Description: Inhibition of recombinant human C-terminal His-tagged HDAC9 (604 to 1066 residues) expressed in baculovirus infected Sf9 cells using fluorogenic HDAC 2A substrate preincubated for 5 mins followed by substrate addition and measured after 30 mins by fluorescence assay.
The target in assay [4] is T2, Protein deacetylase HDAC6 (Homo sapiens, UniProt Q9UBN7).
T2 sequence (Q9UBN7 whole entry): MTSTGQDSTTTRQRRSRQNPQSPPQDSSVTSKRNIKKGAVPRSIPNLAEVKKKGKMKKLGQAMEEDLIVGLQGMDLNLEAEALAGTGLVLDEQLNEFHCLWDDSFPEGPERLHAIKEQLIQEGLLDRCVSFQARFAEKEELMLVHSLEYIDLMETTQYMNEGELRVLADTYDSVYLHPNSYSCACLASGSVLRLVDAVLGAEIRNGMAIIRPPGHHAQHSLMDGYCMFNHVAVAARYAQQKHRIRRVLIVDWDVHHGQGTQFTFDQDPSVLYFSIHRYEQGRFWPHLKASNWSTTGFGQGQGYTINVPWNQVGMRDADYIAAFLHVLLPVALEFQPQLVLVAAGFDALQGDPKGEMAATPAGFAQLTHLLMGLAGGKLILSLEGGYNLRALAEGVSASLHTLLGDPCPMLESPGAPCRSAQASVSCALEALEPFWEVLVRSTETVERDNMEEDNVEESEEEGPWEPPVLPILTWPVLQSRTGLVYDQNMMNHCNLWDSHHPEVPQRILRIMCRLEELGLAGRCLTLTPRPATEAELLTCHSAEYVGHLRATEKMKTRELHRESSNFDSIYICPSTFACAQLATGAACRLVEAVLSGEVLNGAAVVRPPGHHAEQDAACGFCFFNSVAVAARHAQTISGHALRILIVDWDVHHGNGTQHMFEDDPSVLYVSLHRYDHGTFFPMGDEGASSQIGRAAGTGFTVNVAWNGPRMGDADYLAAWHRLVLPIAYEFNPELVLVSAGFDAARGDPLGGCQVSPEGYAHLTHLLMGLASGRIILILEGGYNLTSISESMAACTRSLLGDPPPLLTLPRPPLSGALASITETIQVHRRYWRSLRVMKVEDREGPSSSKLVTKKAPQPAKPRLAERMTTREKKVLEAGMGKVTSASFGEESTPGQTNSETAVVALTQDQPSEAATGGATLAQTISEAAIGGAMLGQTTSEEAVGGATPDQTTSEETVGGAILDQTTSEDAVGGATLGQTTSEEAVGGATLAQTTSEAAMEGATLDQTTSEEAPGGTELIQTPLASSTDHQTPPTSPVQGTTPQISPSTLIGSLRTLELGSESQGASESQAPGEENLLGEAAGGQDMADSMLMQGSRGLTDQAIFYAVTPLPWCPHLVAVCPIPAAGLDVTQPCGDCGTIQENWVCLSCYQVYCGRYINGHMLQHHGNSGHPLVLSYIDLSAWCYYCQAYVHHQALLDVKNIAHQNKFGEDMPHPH
As to the kind of experiment: Inhibition of recombinant human full-length N-terminal GST-tagged HDAC6 expressed in baculovirus infected Sf9 insect cells using Boc-Lys(Ac)-AMC as substrate preincubated for 5 mins followed by substrate addition and measured after 30 mins by fluorescence assay.

The target in the next assay is Acetylcholinesterase (Homo sapiens, UniProt P22303). Description: Inhibition of recombinant human C-terminal 6His-tagged AChE (Glu32 to Leu614 residues) expressed in CHO cells using acetylthiocholine iodide as substrate preincubated for 5 mins measured after 15 mins by DTNB reagent based assay. The method, boiled down: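 Enzyme, compounds, acetylthiocholine iodide and DTNB diluted in 100 mM phosphate buffer pH 7.4. AChE was preincubated with the compound at varying concentrations for 5 min at 37 °C. The reaction was started with 1 mM ATCI solution and run 15 min at 37 °C. 2 mM DTNB solution was then added for 5 min. Absorbance read at 412 nm. IC50 set 0.1% DMSO wells as 100% and no-enzyme wells as 0%. Run in triplicate.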

Another assay deals with T3, Histone deacetylase 7 (Homo sapiens, UniProt Q8WUI4).
T3 sequence (Q8WUI4 whole entry): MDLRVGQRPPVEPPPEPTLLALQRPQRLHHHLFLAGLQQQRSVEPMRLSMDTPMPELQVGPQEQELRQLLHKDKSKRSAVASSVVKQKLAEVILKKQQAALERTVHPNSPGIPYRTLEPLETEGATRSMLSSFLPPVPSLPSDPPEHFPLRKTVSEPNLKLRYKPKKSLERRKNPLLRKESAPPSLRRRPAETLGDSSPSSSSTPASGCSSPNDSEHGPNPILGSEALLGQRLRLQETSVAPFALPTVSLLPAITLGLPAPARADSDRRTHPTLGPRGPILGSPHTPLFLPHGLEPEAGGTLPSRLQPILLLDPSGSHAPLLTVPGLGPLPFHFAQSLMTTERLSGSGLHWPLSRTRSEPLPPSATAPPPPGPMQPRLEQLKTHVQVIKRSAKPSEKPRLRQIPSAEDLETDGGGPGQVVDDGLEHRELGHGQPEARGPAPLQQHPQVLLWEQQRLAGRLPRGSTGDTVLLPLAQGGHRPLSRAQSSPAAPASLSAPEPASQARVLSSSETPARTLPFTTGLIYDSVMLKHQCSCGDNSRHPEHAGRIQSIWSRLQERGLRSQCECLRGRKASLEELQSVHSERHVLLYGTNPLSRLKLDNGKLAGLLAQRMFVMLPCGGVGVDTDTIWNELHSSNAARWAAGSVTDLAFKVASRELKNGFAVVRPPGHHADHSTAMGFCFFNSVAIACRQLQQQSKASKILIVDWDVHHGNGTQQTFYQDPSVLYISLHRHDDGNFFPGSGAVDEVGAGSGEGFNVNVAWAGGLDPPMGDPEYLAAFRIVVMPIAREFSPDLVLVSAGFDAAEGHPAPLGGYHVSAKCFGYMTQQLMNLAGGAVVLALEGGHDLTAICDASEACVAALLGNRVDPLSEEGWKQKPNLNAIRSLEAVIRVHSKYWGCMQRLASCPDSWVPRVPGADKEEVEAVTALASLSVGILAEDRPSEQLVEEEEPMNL
As to the kind of experiment: Inhibition of recombinant human N-terminal GST-tagged HDAC7 (518 to end residues) expressed in baculovirus infected Sf9 cells using fluorogenic HDAC 2A substrate preincubated for 5 mins followed by substrate addition and measured after 30 mins by fluorescence assay.

Histone deacetylase 5, sequence (Q9UQL6 whole entry, the tested form may be a part): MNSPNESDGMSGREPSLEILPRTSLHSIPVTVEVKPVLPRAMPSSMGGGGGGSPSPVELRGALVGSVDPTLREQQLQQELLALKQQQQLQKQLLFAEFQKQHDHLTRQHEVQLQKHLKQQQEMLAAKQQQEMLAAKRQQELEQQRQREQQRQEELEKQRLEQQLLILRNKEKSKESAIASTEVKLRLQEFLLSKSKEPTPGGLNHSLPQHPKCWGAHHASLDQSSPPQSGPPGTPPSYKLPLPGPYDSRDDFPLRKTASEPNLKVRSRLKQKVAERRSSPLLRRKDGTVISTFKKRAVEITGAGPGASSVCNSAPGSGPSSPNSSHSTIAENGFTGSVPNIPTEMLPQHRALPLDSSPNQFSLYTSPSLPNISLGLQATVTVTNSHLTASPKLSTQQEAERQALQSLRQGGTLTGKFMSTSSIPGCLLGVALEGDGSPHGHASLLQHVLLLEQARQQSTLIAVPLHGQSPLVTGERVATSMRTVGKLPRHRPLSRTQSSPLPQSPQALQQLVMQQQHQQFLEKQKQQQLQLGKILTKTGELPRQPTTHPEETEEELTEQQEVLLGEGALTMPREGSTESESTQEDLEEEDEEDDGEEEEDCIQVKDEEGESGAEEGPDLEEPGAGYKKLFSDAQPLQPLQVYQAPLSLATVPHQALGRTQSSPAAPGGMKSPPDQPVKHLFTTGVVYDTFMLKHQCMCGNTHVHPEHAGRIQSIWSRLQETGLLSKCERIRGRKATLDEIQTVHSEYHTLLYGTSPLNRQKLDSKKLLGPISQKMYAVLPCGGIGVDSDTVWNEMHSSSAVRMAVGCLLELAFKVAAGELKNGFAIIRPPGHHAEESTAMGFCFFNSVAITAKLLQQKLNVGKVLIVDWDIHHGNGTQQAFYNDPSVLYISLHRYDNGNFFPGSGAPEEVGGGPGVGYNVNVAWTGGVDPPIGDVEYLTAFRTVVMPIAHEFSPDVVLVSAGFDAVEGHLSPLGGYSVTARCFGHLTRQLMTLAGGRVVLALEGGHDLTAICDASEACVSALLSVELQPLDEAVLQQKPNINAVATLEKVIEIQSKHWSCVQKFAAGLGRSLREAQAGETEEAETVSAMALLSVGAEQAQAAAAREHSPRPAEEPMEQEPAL
Acetylcholinesterase, sequence (P22303 whole entry): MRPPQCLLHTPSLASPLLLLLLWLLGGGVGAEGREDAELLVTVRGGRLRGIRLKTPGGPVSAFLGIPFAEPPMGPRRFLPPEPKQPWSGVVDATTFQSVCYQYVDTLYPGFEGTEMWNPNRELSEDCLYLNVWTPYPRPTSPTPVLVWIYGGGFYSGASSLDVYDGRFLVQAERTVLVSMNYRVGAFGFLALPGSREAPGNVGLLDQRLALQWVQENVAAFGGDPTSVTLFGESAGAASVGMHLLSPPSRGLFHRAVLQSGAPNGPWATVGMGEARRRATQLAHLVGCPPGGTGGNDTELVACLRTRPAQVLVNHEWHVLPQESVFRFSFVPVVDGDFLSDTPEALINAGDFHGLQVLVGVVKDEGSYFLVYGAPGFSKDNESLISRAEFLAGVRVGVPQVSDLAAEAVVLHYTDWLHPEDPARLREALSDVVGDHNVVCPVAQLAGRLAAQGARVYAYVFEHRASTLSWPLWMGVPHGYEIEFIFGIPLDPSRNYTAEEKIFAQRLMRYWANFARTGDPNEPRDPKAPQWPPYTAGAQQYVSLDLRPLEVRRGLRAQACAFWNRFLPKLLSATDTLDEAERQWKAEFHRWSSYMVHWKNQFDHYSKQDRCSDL
Histone deacetylase 4, sequence (P56524 whole entry, the tested form may be a part): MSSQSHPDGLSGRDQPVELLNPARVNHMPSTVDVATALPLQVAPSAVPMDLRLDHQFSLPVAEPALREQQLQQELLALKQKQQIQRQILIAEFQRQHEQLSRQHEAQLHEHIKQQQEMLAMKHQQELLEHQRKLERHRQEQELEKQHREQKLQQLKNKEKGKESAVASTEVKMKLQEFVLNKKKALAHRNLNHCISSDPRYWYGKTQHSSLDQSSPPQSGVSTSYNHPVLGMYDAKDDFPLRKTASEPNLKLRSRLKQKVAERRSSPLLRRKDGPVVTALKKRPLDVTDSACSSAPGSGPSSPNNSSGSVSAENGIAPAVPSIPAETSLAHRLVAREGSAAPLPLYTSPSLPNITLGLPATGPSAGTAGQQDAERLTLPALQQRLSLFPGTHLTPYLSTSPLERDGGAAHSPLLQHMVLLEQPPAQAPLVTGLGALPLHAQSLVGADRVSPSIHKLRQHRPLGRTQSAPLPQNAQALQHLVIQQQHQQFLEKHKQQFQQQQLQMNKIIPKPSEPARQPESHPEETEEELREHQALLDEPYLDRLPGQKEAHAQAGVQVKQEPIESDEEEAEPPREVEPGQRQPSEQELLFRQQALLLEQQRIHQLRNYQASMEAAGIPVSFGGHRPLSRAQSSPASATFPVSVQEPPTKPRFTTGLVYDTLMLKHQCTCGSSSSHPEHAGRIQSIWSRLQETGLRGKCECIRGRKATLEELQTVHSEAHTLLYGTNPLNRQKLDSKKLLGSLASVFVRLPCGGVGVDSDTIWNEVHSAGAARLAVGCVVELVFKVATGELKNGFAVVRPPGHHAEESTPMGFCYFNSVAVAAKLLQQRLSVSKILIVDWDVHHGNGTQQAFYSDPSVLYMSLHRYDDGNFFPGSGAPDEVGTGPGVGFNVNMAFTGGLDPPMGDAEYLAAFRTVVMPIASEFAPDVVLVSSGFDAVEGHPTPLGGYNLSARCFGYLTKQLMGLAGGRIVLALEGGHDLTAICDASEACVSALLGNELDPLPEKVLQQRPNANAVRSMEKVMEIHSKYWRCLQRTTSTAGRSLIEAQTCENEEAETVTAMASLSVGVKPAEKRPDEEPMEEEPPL
T1 sequence (P05067 whole entry): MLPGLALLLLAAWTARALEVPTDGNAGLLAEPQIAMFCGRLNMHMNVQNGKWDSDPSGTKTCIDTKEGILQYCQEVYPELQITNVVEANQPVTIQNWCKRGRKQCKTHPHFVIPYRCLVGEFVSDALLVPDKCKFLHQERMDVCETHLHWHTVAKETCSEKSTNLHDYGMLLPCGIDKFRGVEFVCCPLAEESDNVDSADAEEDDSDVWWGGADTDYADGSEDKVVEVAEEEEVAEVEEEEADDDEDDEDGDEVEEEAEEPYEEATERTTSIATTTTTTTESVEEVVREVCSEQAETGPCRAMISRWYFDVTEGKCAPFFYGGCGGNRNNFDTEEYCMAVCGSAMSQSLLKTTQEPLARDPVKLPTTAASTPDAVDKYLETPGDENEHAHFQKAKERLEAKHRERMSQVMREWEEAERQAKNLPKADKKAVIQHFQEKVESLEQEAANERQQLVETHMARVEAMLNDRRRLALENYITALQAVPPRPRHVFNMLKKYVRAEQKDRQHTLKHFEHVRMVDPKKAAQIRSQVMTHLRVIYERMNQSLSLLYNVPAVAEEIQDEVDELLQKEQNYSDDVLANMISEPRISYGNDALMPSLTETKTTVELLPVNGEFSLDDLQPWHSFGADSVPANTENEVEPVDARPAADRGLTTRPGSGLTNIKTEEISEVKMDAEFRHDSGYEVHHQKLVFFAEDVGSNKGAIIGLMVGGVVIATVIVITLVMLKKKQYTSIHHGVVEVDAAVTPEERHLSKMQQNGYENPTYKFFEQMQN
Histone deacetylase 9, sequence (Q9UKV0 whole entry, the tested form may be a part): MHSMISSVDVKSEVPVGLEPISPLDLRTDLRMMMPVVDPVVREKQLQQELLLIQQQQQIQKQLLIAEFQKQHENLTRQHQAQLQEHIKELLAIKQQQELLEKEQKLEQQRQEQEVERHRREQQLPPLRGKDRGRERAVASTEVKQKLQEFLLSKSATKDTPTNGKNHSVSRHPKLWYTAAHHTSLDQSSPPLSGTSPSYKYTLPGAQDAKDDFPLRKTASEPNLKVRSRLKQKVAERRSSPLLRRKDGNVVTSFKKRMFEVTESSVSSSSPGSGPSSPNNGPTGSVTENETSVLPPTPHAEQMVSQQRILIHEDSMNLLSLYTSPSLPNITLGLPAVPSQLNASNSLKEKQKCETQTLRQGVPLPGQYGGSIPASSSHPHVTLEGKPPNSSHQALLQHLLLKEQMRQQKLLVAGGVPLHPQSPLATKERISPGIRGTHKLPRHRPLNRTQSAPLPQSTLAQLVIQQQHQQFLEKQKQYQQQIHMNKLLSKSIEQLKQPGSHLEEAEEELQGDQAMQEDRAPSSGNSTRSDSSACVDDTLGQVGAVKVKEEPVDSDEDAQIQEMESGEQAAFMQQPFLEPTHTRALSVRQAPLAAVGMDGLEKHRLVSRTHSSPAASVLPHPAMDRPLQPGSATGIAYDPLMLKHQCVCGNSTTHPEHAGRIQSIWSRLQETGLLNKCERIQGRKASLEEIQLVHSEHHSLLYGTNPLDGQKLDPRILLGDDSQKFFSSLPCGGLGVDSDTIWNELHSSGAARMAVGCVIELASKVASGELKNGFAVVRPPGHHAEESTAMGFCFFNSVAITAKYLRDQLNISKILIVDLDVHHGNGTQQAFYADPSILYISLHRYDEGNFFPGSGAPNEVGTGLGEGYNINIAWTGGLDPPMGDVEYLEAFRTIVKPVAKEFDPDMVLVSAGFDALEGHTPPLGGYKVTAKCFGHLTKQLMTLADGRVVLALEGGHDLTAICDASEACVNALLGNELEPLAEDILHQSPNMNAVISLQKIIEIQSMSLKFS

Turning to `O=C(CCCCCCC(=O)Nc1ccccc1)NO` [VORINOSTAT], in assay [1], the IC50 (commonly the concentration needed to halve the response being measured) was over 20 µM. Besides, the inhibition (commonly the drop in the measured response relative to a control, in per cent) in [2] turned out to be 0%.

Turning to `O=C(NO)c1ccc(Nc2ccnc3ccccc23)cc1`, the IC50 in assay [3] was 0.6 µM; at Histone deacetylase 4, over 40 µM; at Histone deacetylase 5, 3.37 µM; at Histone deacetylase 9 it was 13.2 µM; in assay [4], 0.039 µM; in assay [1] it was over 20 µM. Moreover, the IC50 on Acetylcholinesterase was determined as 0.83 µM. This compound gave an inhibition in [2] of 0%.

On to `O=C(CCc1ccc(Nc2c3ccccc3nc3ccccc23)cc1)NO`, for which the IC50 in assay [3] is 0.1 µM; at Histone deacetylase 4, 7.06 µM; on Histone deacetylase 5, 2.58 µM; at Histone deacetylase 9 it was 29 µM; in [4], 0.14 µM.

Take `COc1ccc2nc3cc(Cl)ccc3c(Nc3ccc(C(=O)NO)cc3)c2n1`: the IC50 is 0.8 µM in assay [3]; over 40 µM at Histone deacetylase 4; 15.2 µM at Histone deacetylase 5; over 40 µM on Histone deacetylase 9; 0.34 µM in assay [4]; 34.9 µM in assay [1]. For the same compound, the IC50 on Acetylcholinesterase came to 9.25 µM. The inhibition in [2] came to 53%.

Take `COc1cc2nc3ccccc3c(Nc3ccc(C(=O)NO)cc3)c2c(OC)c1OC`: the IC50 in [3] was determined as 0.81 µM; at Histone deacetylase 7, 4.57 µM; on Histone deacetylase 4 it was 15.7 µM; on Histone deacetylase 5, 4.23 µM; on Histone deacetylase 9 it was 4.95 µM; in [4] it was 0.16 µM. Moreover, the IC50 in assay [1] stood at 13 µM; at Acetylcholinesterase it was 0.64 µM. In assay [2], this compound registered an inhibition of 42%.

With `O=C(Cc1ccc(Nc2c3ccccc3nc3ccccc23)cc1)NO`, the IC50 was 2.07 µM in assay [3]; 1.94 µM on Histone deacetylase 7; 26.6 µM at Histone deacetylase 4; 1.66 µM on Histone deacetylase 5; 6.42 µM at Histone deacetylase 9; 0.074 µM in assay [4].

Take `O=C(NO)c1cccc(Nc2c3ccccc3nc3ccccc23)c1`: the IC50 in [3] is over 40 µM; on Histone deacetylase 4 it was 29.4 µM; at Histone deacetylase 5, 20.8 µM; at Histone deacetylase 9, 12.2 µM; in [4], 4.69 µM.

The compound `O=c1c(O)c(-c2ccc(O)cc2O)oc2cc(O)cc(O)c12` [MORIN] had an IC50 in [1] of 8.5 µM.

On to `O=C(NO)c1ccc(Nc2c3ccccc3nc3ccc(OCc4ccccc4)cc23)cc1`, for which the IC50 in assay [3] was 3.5 µM; at Histone deacetylase 7, 3.1 µM; on Histone deacetylase 4 it was 1.21 µM; at Histone deacetylase 5, 0.43 µM; at Histone deacetylase 9, 1.25 µM; in assay [4], 0.22 µM. Also, the IC50 in [1] was 3 µM; at Acetylcholinesterase it was 2.64 µM. Besides, the inhibition in assay [2] is 57%.

Turning to `O=C(NO)c1ccc(Nc2c3c(nc4ccccc24)CCCC3)cc1`, the IC50 is over 40 µM in assay [3]; over 40 µM on Histone deacetylase 7; over 40 µM at Histone deacetylase 4; 17.5 µM at Histone deacetylase 5; over 40 µM on Histone deacetylase 9; 3.55 µM in assay [4]. The IC50 in assay [1] was over 20 µM; on Acetylcholinesterase it was 1.97 µM. Besides, the inhibition in assay [2] came to 0%.

Consider `O=C(NO)c1ccc(Nc2c3ccccc3nc3ccc(OC(F)(F)F)cc23)cc1`, for which the IC50 was 0.67 µM in assay [3]; 14.7 µM on Histone deacetylase 4; 15.8 µM at Histone deacetylase 5; 31.1 µM at Histone deacetylase 9; 0.029 µM in assay [4]; 3.5 µM in assay [1]. Moreover, the IC50 at Acetylcholinesterase worked out at 3.65 µM. Also, the inhibition in assay [2] is 53%.

Regarding `O=C(NO)c1ccc(Nc2c3ccccc3nc3ccc(F)cc23)cc1`, the IC50 in assay [3] is 0.25 µM; on Histone deacetylase 4 it was 3.04 µM; at Histone deacetylase 5, 0.69 µM; on Histone deacetylase 9, 0.52 µM; in assay [4], 0.029 µM; in assay [1], over 20 µM. The IC50 on Acetylcholinesterase was determined as 0.6 µM. The inhibition in assay [2] was found to be 38%.

For the compound `c1ccc2nc3ccccc3cc2c1` [ACRIDINE], at Acetylcholinesterase, the IC50 worked out at 6.84 µM.

These data come from ChEMBL document CHEMBL4680220, “Synthesis and biological evaluation of acridine-based histone deacetylase inhibitors as multitarget agents against Alzheimer's disease” (Eur J Med Chem, 2020).
